In ChEMBL document CHEMBL1131125, “Effect of polyamine analogues on hypusine content in JURKAT T-cells” (J Med Chem, 1998):

Legend:
Jurkat [1] = test: Inhibitory activity against growth of JURKAT cells after 144h.; type: functional, cell-based; details: Homo sapiens
Outline: (§1)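 JURKAT cells were grown in RPMI-1640 with 10% fetal calf serum, 2 mM L-glutamine and 1 mM aminoguanidine. Cells were counted electronically. IC50 is the concentration giving 50% of untreated growth, mean of at least two experiments.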

Jurkat [2] = test: % of hypusine (Hpu) in JURKAT cells after 144 hr at 5 uM concentration; type: functional, cell-based; details: Homo sapiens
Outline: (§2)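 JURKAT cells in log-phase growth were exposed to analogue for 144 h, at 2 μM for the tetraamines or 5 μM for the triamines. Cells were washed twice with ice-cold RPMI-1640 and extracted with 1.2 N HClO4. Values are percent of untreated control, mean ± SD of 2–5 determinations, each in triplicate.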

Jurkat [3] = test: effect of compound on polyamine biosynthetic enzymes in JURKAT cells using ODC assay; type: functional, Homo sapiens
Jurkat [4] = test: % of spermidine (SPD) in JURKAT cells after 144 hr at 5 uM concentration; type: functional, cell-based; details: Homo sapiens
Outline: (§3)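 Log-phase JURKAT cells were treated with analogue for 144 h, at 2 μM for tetraamines or 5 μM for triamines. After two ice-cold RPMI-1640 washes, pellets were extracted with 1.2 N HClO4. Results are percent of untreated control, mean ± SD of 2–5 determinations run in triplicate.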

L1210 [5] = test: Effect of compound on polyamine biosynthetic enzymes in L1210 cells using ODC assay; type: functional, Mus musculus
L1210 [6] = test: Effect of compound on polyamine biosynthetic enzymes in L1210 cells using AdoMetDC assay; type: functional, Mus musculus
L1210 [7] = test: Activity of compound measured against L1210 cells; type: functional, cell-based, Mus musculus
Jurkat [8] = test: % of spermine (SPM) in JURKAT cells after 144 hr at 5 uM concentration; type: functional, cell-based; details: Homo sapiens; outline: as §3
L1210 [9] = test: % of putrescine (PUT) in L1210 cells after 48 hr at 100 uM concentration; type: functional, cell-based; details: Mus musculus
Jurkat [10] = test: effect of compound on polyamine biosynthetic enzymes in JURKAT cells using AdoMetDC assay; type: functional, Homo sapiens
L1210 [11] = test: % of spermine (SPM) in L1210 cells after 48 hr at 100 uM concentration; type: functional, cell-based; details: Mus musculus
L1210 [12] = test: % of spermidine (SPD) in L1210 cells after 48 hr at 100 uM concentration; type: functional, cell-based; details: Mus musculus
Jurkat [13] = test: % of putrescine (PUT) in JURKAT cells after 144 hr at 5 uM concentration; type: functional, cell-based; details: Homo sapiens; outline: as §3
Jurkat [14] = test: competitive inhibition of [3H]SPD transport in JURKAT cells; type: functional, cell-based, Homo sapiens
Outline: (§4)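 [3H]spermidine uptake rate into JURKAT cells was measured at six spermidine concentrations, without analogue and with analogue at 50, 25 and 10 μM. Lineweaver–Burk plots were used to assign the competitive mode and derive Ki. Values are means of two or three experiments.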

Jurkat [15] = test: competitive inhibition of [3H]SPD transport by JURKAT cells; type: functional, cell-based, Homo sapiens; outline: as §4
L1210 [16] = test: effect of compound on polyamine biosynthetic enzymes in L1210 cells using AdoMetDC assay; type: functional, Mus musculus
Jurkat [17] = test: inhibitory activity against growth of JURKAT cells after 144h.; type: functional, cell-based; details: Homo sapiens; outline: as §1
L1210 [18] = test: effect of compound on polyamine biosynthetic enzymes in L1210 cells using ODC assay; type: functional, Mus musculus
L1210 (mouse) [19] = test: % of putrescine (PUT) in control cells after 72 hr at 2 uM concentration
L1210 (mouse) [20] = test: % of spermine (SPM) in control cells after 72 hr at 2 uM concentration
Jurkat [21] = test: % of spermine (SPM) in JURKAT cells after 144 hr at 2 uM concentration; type: functional, cell-based; details: Homo sapiens; outline: as §3
L1210 (mouse) [22] = test: % of spermidine (SPD) in control cells after 72 hr at 2 uM concentration
L1210 (mouse) [23] = test: % of hypusine (Hpu) in control cells after 72 hr at 2 uM concentration
L1210 [24] = test: % of spermine (SPM) in L1210 cells after 48 hr at 10 uM concentration; type: functional, cell-based; details: Mus musculus
Jurkat [25] = test: % of putrescine (PUT) in JURKAT cells after 144 h at 2 uM concentration; type: functional, cell-based; details: Homo sapiens; outline: as §3
Jurkat [26] = test: % of hypusine (Hpu) in JURKAT cells after 144 hr at 2 uM concentration; type: functional, cell-based; details: Homo sapiens; outline: as §2
L1210 [27] = test: % of putrescine (PUT) in L1210 cells after 48 hr at 10 uM concentration; type: functional, cell-based; details: Mus musculus
L1210 [28] = test: % of spermidine (SPD) in L1210 cells after 48 hr at 10 uM concentration; type: functional, cell-based; details: Mus musculus
Jurkat [29] = test: % of spermidine (SPD) in JURKAT cells after 144 hr at 2 uM concentration; type: functional, cell-based; details: Homo sapiens; outline: as §3
Jurkat [30] = test: Competitive inhibition of [3H]SPD (spermidine) transport in JURKAT cells; type: functional, cell-based, Homo sapiens; outline: as §4

IC50 (Jurkat [1])	IC50 (Jurkat [17])	Compound	Level (Jurkat [2])	ODC activity (% of control) (Jurkat [3])	Level (Jurkat [4])	Control (L1210 [5])	Ki (L1210 [7])	Level (Jurkat [8])	Level (L1210 [9])	AdoMetDC activity (% of control) (Jurkat [10])	Level (L1210 [11])	Level (L1210 [12])	Level (Jurkat [13])	Ki (Jurkat [15])	Control (L1210 [16])	Control (L1210 [18])	Level (Jurkat [21])	Level (L1210 [24])	Level (Jurkat [25])	Level (Jurkat [26])	other results
70000 nM	–	NCCCCCNCCCCN	80.2%	34.7%	0%	19%	1400 nM	25.2%	0%	79.3%	53%	0%	0%	–	–	–	–	–	–	–	Control (L1210 [6]): 57%; Ki (Jurkat [14]): 2800 nM
–	1200 nM	NCCCCCNCCCCCN	86.4%	53.3%	1.1%	–	14000 nM	38.8%	0%	84.9%	33%	0%	0%	13800 nM	88%	16%	–	–	–	–	–
–	650 nM	CCNCCCNCCCNCCCNCC [BIS(ETHYL)NORSPERMINE]	–	16.9%	–	–	–	–	–	51.4%	–	–	–	14400 nM	42%	10%	5.5%	31%	0%	58.9%	Level (L1210 (mouse) [19]): 0%; Level (L1210 (mouse) [20]): 13.4%; Level (L1210 (mouse) [22]): 3.8%; Level (L1210 (mouse) [23]): 56.8%; Level (L1210 [27]): 30%; Level (L1210 [28]): 14%; Level (Jurkat [29]): 9.2%
200 nM	–	CCNCCCCNCCCCNCCCCNCC [DIETHYLHOMOSPERMINE]	–	29.8%	–	7%	2000 nM	–	–	61.6%	–	–	–	–	41%	–	13.4%	61%	0%	73.2%	Ki (Jurkat [30]): 8800 nM; Level (L1210 [27]): 0%; Level (L1210 [28]): 0%; Level (Jurkat [29]): 0%
